From ChEMBL document CHEMBL4673272, “Discovery of cyclic sulfonamide derivatives as potent inhibitors of SARS-CoV-2” (Bioorg Med Chem Lett, 2021)

How the values were obtained:
[1] = Selectivity index, ratio of CC50 for African green monkey Vero cells infected with SARS-CoV-2 betaCoV/KOR/KCDC03/2020 to IC50 for SARS-CoV-2 betaCoV/KOR/KCDC03/2020
[2] = Cytotoxicity against African green monkey Vero cells infected with SARS-CoV-2 betaCoV/KOR/KCDC03/2020 assessed as reduction in cell viability measured after 72 hrs by CellTiter-Glo Luminescent Cell Viability Assay; assay type: cell-based; conditions: chlorocebus sabaeus
SARS-CoV-2 = test: Antiviral activity against SARS-CoV-2 betaCoV/KOR/KCDC03/2020 infected in African green monkey Vero cells assessed as inhibition of virus-induced cytopathic effect measured after 24 hrs by immunofluorescence assay; assay type: functional, organism-based; conditions: Severe acute respiratory syndrome coronavirus 2, betaCoV/KOR/KCDC03/2020, Vero
[3] = Metabolic stability in monkey microsomes assessed as parent compound remaining incubated for 30 mins; assay type: ADME, Macaca mulatta, Microsome; conditions: rhesus monkey, read-out: Stabilty
hERG (KCNH2) = hERG (KCNH2) (Homo sapiens, UniProt Q12809); test: Inhibition of human ERG at 10 uM relative to control
Chain of hERG (KCNH2) (Q12809 whole entry): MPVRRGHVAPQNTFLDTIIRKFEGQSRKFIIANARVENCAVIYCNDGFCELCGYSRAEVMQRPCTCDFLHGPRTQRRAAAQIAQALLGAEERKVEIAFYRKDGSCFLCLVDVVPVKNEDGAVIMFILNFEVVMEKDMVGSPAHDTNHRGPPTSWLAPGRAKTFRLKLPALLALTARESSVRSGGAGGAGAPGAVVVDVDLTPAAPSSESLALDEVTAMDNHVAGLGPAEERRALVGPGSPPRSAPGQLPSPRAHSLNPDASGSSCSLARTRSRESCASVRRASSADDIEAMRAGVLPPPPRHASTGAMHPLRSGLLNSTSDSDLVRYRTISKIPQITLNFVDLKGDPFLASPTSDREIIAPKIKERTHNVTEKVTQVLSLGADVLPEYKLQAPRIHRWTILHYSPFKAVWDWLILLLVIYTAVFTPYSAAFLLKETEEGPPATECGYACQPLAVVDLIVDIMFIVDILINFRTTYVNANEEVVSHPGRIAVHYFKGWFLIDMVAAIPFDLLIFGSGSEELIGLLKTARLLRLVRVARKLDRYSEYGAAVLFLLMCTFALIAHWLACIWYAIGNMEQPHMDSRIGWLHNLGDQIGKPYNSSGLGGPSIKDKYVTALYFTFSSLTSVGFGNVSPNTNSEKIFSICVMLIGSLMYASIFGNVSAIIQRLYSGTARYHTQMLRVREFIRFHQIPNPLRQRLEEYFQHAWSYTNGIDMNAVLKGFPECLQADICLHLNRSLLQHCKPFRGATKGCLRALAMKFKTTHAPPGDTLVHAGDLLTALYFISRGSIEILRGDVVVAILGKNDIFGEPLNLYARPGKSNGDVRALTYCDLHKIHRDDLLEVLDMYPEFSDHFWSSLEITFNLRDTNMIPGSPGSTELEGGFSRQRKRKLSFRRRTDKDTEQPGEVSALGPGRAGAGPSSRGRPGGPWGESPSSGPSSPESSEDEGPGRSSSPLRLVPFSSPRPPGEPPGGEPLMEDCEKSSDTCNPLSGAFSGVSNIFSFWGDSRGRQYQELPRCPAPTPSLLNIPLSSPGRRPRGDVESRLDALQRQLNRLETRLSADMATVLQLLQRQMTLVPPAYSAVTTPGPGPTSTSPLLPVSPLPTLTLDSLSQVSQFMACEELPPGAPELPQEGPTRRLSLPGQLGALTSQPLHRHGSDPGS

NIH3T3 = test: Cytotoxicity against mouse NIH/3T3 cells; assay type: cell-based
Procedure, shortened: (§1)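 Cell-line panel used for cytotoxicity: Vero, African green monkey kidney; HFL-1, human embryonic lung; L929 (NCTC clone 929), mouse fibroblast; NIH 3T3, mouse embryonic fibroblast; CHO-K1, Chinese hamster ovary. Values given in μM.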

Vero = test: Cytotoxicity against African green monkey Vero cells; assay type: cell-based; conditions: chlorocebus sabaeus; procedure, shortened: as §1
[4] = Oral bioavailability in rat at 10 mg/kg; assay type: ADME, organism-based; conditions: in vivo
Procedure, shortened: (§2)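 Rats, n = 3, were dosed at 5 mg/kg IV and 10 mg/kg PO. Cmax, T1/2, clearance and oral bioavailability (F) were derived from these two dosing routes.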

[5] = Metabolic stability in human microsomes assessed as parent compound remaining incubated for 30 mins; assay type: ADME, Microsome; conditions: read-out: Stabilty
[6] = Cmax in rat at 5 mg/kg, iv or 10 mg/kg, po; assay type: ADME, organism-based; set-up: dose 10 mg/kg; conditions: in vivo; procedure, shortened: as §2
[7] = Half life in rat at 5 mg/kg, iv or 10 mg/kg, po; assay type: ADME, organism-based; conditions: in vivo; procedure, shortened: as §2
[8] = Clearance in rat at 5 mg/kg, iv or 10 mg/kg, po; assay type: ADME, organism-based; conditions: in vivo; procedure, shortened: as §2
HFL1 = test: Cytotoxicity against human HFL-1 cells; assay type: cell-based; procedure, shortened: as §1
CHO-K1 = test: Cytotoxicity against CHO-K1 cells; assay type: cell-based, Cricetulus griseus; conditions: chinese hamster; procedure, shortened: as §1
L929 = test: Cytotoxicity against mouse L929 cells; assay type: cell-based; procedure, shortened: as §1

Row | Compound | Ratio CC50/IC50 [1] | CC50 at 72 h [2] | IC50 (SARS-CoV-2) | also measured
1 | N#Cc1ccc(C(=O)C2=C(O)c3ccccc3S(=O)(=O)N2CC(=O)c2ccc(F)c(Cl)c2)cc1 | 1 | > 25 µM | > 25 µM | –
2 | O=C(CN1C(C(=O)c2ccc(F)cc2)=C(O)c2ccccc2S1(=O)=O)Nc1ccccc1Cl | 1 | > 25 µM | > 25 µM | –
3 | COc1ccc(C(=O)C2=C(O)c3ccccc3S(=O)(=O)N2CC(=O)Nc2ccc(C(F)(F)F)cc2)cc1 | 2.5 | > 25 µM | 8.6 µM | –
4 | N#Cc1cccc(C(=O)C2=C(O)c3ccccc3S(=O)(=O)N2CC(=O)Nc2ccc(C(F)(F)F)cc2)c1 | 1.5 | > 25 µM | 10.7 µM | –
5 | O=C(CN1C(C(=O)c2ccc(F)cc2)=C(O)c2ccccc2S1(=O)=O)Nc1ccccc1 | 1 | > 25 µM | > 25 µM | –
6 | O=C(CN1C(C(=O)c2ccccc2)=C(O)c2ccccc2S1(=O)=O)NC1CCCCC1 | 1 | > 25 µM | > 25 µM | –
7 | N#Cc1cccc(C(=O)C2=C(O)c3ccccc3S(=O)(=O)N2CC(=O)c2ccc(F)c(Cl)c2)c1 | 1 | > 25 µM | > 25 µM | –
8 | N#Cc1ccc(C(=O)C2=C(O)c3ccccc3S(=O)(=O)N2CC(=O)Nc2ccc(C(F)(F)F)cc2)cc1 | 1.4 | > 25 µM | 9.3 µM | –
9 | N#Cc1cccc(C(=O)C2=C(O)c3ccccc3S(=O)(=O)N2CC(=O)Nc2cccc(OC(F)(F)F)c2)c1 | 1.6 | > 25 µM | 14.3 µM | –
10 | O=C(CN1C(C(=O)c2ccc(F)c(Cl)c2)=C(O)c2ccc(F)cc2S1(=O)=O)Nc1cccc(OC(F)(F)F)c1 | 8.9 | > 25 µM | 3.1 µM | –
11 | O=C(CN1C(C(=O)c2ccc(F)cc2)=C(O)c2ccccc2S1(=O)=O)Nc1cccc(F)c1 | – | > 25 µM | 15.3 µM | –
12 | O=C(CN1C(C(=O)c2ccc(F)c(Cl)c2)=C(O)c2ccccc2S1(=O)=O)Nc1cccc(OC(F)(F)F)c1 | 2.8 | > 25 µM | 9.2 µM | –
13 | O=C(CN1C(C(=O)c2cccc(Cl)c2)=C(O)c2ccccc2S1(=O)=O)Nc1ccc(C(F)(F)F)cc1 | 5.8 | > 25 µM | 4.1 µM | –
14 | O=C(CN1C(C(=O)c2ccccc2)=C(O)c2ccccc2S1(=O)=O)Nc1cccc(OC(F)(F)F)c1 | 2.1 | > 25 µM | 11.5 µM | –
15 | O=C(CN1C(C(=O)c2cccc(F)c2)=C(O)c2ccccc2S1(=O)=O)Nc1cccc(OC(F)(F)F)c1 | 2.3 | > 25 µM | 10.1 µM | –
16 | CCNC(=O)CN1C(C(=O)c2ccccc2)=C(O)c2ccccc2S1(=O)=O | 1 | > 25 µM | > 25 µM | –
17 | N#Cc1ccc(C(=O)C2=C(O)c3ccccc3S(=O)(=O)N2CC(=O)Nc2cccc(OC(F)(F)F)c2)cc1 | 1.6 | > 25 µM | 14.3 µM | –
18 | CC(C)C(=O)C1=C(O)c2ccccc2S(=O)(=O)N1CC(=O)Nc1ccc(C(F)(F)F)cc1 | 3 | > 25 µM | 7.3 µM | –

Row | Compound | Ratio CC50/IC50 [1] | CC50 at 72 h [2] | IC50 (SARS-CoV-2) | also measured
19 | O=C(CN1C(C(=O)c2ccc(F)c(Cl)c2)=C(O)c2ccccc2S1(=O)=O)Nc1ccc(C(F)(F)F)cc1 | 11.1 | > 25 µM | 2.5 µM | –
20 | O=C(/C=C/N1C(C(=O)c2ccc(F)c(Cl)c2)=C(O)c2ccccc2S1(=O)=O)Nc1cccc(OC(F)(F)F)c1 | 3.6 | > 25 µM | 6.6 µM | –
21 | CN1CCN(c2ccc3c(c2)S(=O)(=O)N(CC(=O)Nc2ccc(C(F)(F)F)cc2)C(C(=O)c2ccc(F)c(Cl)c2)=C3O)CC1 | 1.6 | > 25 µM | 14 µM | –
22 | O=C(CN1C(C(=O)c2ccc(F)cc2)=C(O)c2ccccc2S1(=O)=O)Nc1ccc(C(F)(F)F)cc1 | 4.7 | > 25 µM | 5.3 µM | –
23 | COc1ccc(C(=O)C2=C(O)c3ccccc3S(=O)(=O)N2CC(=O)Nc2cccc(OC(F)(F)F)c2)cc1 | 2 | > 25 µM | 11.6 µM | –
24 | CC(C)C(=O)C1=C(O)c2ccccc2S(=O)(=O)N1CC(=O)Nc1cccc(OC(F)(F)F)c1 | 1.9 | > 25 µM | 10.8 µM | –
25 | O=C(CN1C(C(=O)c2cccc(F)c2)=C(O)c2ccccc2S1(=O)=O)Nc1ccc(C(F)(F)F)cc1 | 3.2 | > 25 µM | 7 µM | –
26 | CCN(CC)CCCC(C)Nc1ccnc2cc(Cl)ccc12 (centres undefined) [CHLOROQUINE] | 3.1 | > 25 µM | 8 µM | –
27 | O=C(O)/C=C/N1C(C(=O)c2ccc(F)c(Cl)c2)=C(O)c2ccccc2S1(=O)=O | 1 | > 25 µM | > 25 µM | –
28 | O=C(CN1C(C(=O)c2ccc(Cl)cc2)=C(O)c2ccccc2S1(=O)=O)Nc1ccc(C(F)(F)F)cc1 | 6 | > 25 µM | 4 µM | –
29 | O=C(CN1C(C(=O)c2ccc(Cl)cc2)=C(O)c2ccccc2S1(=O)=O)Nc1cccc(OC(F)(F)F)c1 | 2.9 | > 25 µM | 8.5 µM | –
30 | O=C(CN1C(C(=O)c2ccc(F)c(Cl)c2)=C(O)c2ccc(F)cc2S1(=O)=O)Nc1ccc(C(F)(F)F)cc1 | 30.7 | > 25 µM | 0.88 µM | remaining at 0.5 h [3]: 61%; inhibition at 10 µM (hERG (KCNH2)): < 1%; Activity (NIH3T3): 68 µM; Activity (Vero): 42.1 µM; F [4]: 77%; remaining at 0.5 h [5]: 93%; Cmax [6]: 14330 ng/mL; t1/2 [7]: 18.5 h; CL [8]: 0.67 mL/min/kg; Activity (HFL1): 44.2 µM; Activity (CHO-K1): 10.6 µM; Activity (L929): 31.4 µM
31 | O=C(CN1C(C(=O)c2ccc(F)cc2)=C(O)c2ccccc2S1(=O)=O)Nc1cccc(OC(F)(F)F)c1 | 2.7 | > 25 µM | 8.9 µM | –
32 | O=C(C1=C(O)c2ccccc2S(=O)(=O)N1Cc1ccccc1)c1ccccc1 | 1 | > 25 µM | > 25 µM | –
33 | O=C(CN1C(C(=O)c2ccc(F)c(Cl)c2)=C(O)c2ccc(F)cc2S1(=O)=O)Nc1cccc(Cl)c1 | 12.1 | > 25 µM | 2.2 µM | –
34 | CCC(CC)COC(=O)[C@H](C)N[P@](=O)(OC[C@H]1O[C@@](C#N)(c2ccc3c(N)ncnn23)[C@H](O)[C@@H]1O)Oc1ccccc1 [REMDESIVIR] | 3.6 | > 25 µM | 7.01 µM | –
35 | O=C(CN1C(C(=O)c2cccc(Cl)c2)=C(O)c2ccccc2S1(=O)=O)Nc1cccc(OC(F)(F)F)c1 | 2.1 | > 25 µM | 11.9 µM | –
36 | CNc1ccc2c(c1)S(=O)(=O)N(CC(=O)Nc1ccc(C(F)(F)F)cc1)C(C(=O)c1ccc(F)c(Cl)c1)=C2O | 1.3 | > 25 µM | 13.8 µM | –
